# Residue numbers refer to the chain shown, from its start.
# Biological target: T1, OR2T5 (Homo sapiens) (UniProt Q6IEZ7)
# T1 sequence (whole entry): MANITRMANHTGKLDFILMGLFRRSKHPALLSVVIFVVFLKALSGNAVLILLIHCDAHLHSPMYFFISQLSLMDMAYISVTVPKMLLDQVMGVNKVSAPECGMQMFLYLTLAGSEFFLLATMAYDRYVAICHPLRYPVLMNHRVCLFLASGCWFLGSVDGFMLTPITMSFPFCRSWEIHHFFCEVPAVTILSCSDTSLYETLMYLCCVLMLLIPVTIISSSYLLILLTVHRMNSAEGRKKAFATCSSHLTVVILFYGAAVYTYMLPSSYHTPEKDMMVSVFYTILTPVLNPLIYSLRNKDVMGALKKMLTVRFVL
# Conditions: stereoisomer not certain
# Outline: (§1)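 Whether a receptor–molecule pair is responsive (active) rests on the original authors' judgment that its measured signal was statistically different from baseline. Pairs without that judgment are non-responsive (inactive). Sources used varied assay methods, commonly transient luciferase assays in mammalian cell lines.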
# 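Further: active if original authors judged signal statistically different from baseline.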
row,SMILES,odorant receptor agonist call
1,CCC1OC(=O)C(O)=C1C (stereo not given),inactive
2,CCC1OC(C)=C(O)C1=O (stereo not given),inactive
3,CC1=C(O)C(=O)C(C)O1 (stereo not given),inactive
4,CCCCCCC=CCCC=O,inactive
5,Cc1cnc(C)c(C)n1,inactive
6,CCCCCC(S)C(C)CO (stereo not given),inactive
7,CC1=C(O)C(=O)OC1C (stereo not given),inactive
8,CCCCC(S)C(C)CO (stereo not given),inactive
9,CC1=NC(C)C(C)S1 (stereo not given),inactive
10,CCC(S)C(C)CO (stereo not given),inactive
11,CC1CCCCCCCCCCCCC(=O)C1 (stereo not given),inactive
12,CC(=O)c1c(C)c([N+](=O)[O-])c(C(C)(C)C)c([N+](=O)[O-])c1C,inactive
13,CCCCCC(=O)C(C)C(C)=O (stereo not given),inactive
14,CC(CO)CS (stereo not given),inactive
15,CCCC(S)CCOC(C)=O (stereo not given),inactive

# Tested on: T2, OR2T5 K13R K41M G45E
# T2 sequence (whole entry): T1 sequence (whole entry) with K13R, K41M, G45E
# Conditions: stereoisomer not certain
# Outline: as §1
row,SMILES,odorant receptor agonist call
1,CCC1OC(=O)C(O)=C1C (stereo not given),inactive
2,CCC1OC(C)=C(O)C1=O (stereo not given),inactive
3,CC1=C(O)C(=O)C(C)O1 (stereo not given),inactive
4,CCCCCCC=CCCC=O,inactive
5,Cc1cnc(C)c(C)n1,inactive
6,CC1=C(O)C(=O)OC1C (stereo not given),inactive
7,CC1=NC(C)C(C)S1 (stereo not given),inactive
8,CCCC(S)CCOC(C)=O (stereo not given),inactive

# Tested on: T3, OR2T5 K13R L134F
# T3 sequence (whole entry): T1 sequence (whole entry) with K13R, L134F
# Conditions: stereoisomer not certain
# Outline: as §1
row,SMILES,odorant receptor agonist call
1,CCC1OC(=O)C(O)=C1C (stereo not given),inactive
2,CCC1OC(C)=C(O)C1=O (stereo not given),inactive
3,CC1=C(O)C(=O)C(C)O1 (stereo not given),inactive
4,Cc1cnc(C)c(C)n1,inactive
5,CC1=C(O)C(=O)OC1C (stereo not given),inactive
6,CC1=NC(C)C(C)S1 (stereo not given),inactive
7,CCCC(S)CCOC(C)=O (stereo not given),inactive

# Biological target: T4, OR2T6 (Homo sapiens) (UniProt Q8NHC8)
# T4 sequence (whole entry): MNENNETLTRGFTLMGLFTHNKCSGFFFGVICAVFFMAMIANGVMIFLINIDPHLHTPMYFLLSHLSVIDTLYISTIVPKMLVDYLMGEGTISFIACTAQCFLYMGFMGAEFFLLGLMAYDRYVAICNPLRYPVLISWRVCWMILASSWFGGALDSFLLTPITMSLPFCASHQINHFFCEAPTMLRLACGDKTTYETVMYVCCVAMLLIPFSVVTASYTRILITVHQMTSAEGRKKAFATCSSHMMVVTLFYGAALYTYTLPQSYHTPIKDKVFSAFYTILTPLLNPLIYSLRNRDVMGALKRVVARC
# Conditions: stereoisomer not certain
# Outline: as §1
row,SMILES,odorant receptor agonist call
1,CCC1OC(=O)C(O)=C1C (stereo not given),inactive
2,CCC1OC(C)=C(O)C1=O (stereo not given),inactive
3,CC1=C(O)C(=O)C(C)O1 (stereo not given),inactive
4,CCCCCCC=CCCC=O,inactive
5,Cc1cnc(C)c(C)n1,inactive
6,CCCCCC(S)C(C)CO (stereo not given),inactive
7,CC1=C(O)C(=O)OC1C (stereo not given),inactive
8,CCCCC(S)C(C)CO (stereo not given),inactive
9,CC1=NC(C)C(C)S1 (stereo not given),inactive
10,CCC(S)C(C)CO (stereo not given),inactive
11,CC1CCCCCCCCCCCCC(=O)C1 (stereo not given),inactive
12,CC(=O)c1c(C)c([N+](=O)[O-])c(C(C)(C)C)c([N+](=O)[O-])c1C,inactive
13,CCCCCC(=O)C(C)C(C)=O (stereo not given),inactive
14,CC(CO)CS (stereo not given),inactive
15,CCCC(S)CCOC(C)=O (stereo not given),inactive
